According to ChEMBL document CHEMBL3217692, “Synthesis and cytotoxicity evaluation of novel pyrido[3,4-d]pyrimidine derivatives as potential anticancer agents” (2012):

Legend:
Assay type in all cases: functional
SK-OV-3 = test: Cytotoxicity against human SKOV3 cells assessed as cell growth at 10 uM after 48 hrs by sulforhodamine B assay relative to control; details: SK-OV-3, 48 h, read-out: Activity
Method in brief: (§1)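 Adherent cells were grown in RPMI 1640 with 5% FBS and 2 mM L-glutamine, seeded at 5000–40 000 cells/well by doubling time, and held 24 h at 37 °C, 5% CO2 before drug. Time-zero plates were TCA-fixed. Compound in DMSO, single dose 10 μM, 48 h. Cells were fixed with cold TCA (final 10%, 60 min, 4 °C) and stained with 0.4% SRB. Bound dye was dissolved in 10 mM Tris base and read at 515 nm. Percent growth was derived from time-zero, control and treated absorbances.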

CAKI-1 = test: Cytotoxicity against human CAKI-1 cells assessed as cell growth at 10 uM after 48 hrs by sulforhodamine B assay relative to control; details: CAKI-1, 48 h, read-out: Activity; method in brief: as §1
HL-60(TB) = test: Cytotoxicity against human HL-60(TB) cells assessed as cell growth at 10 uM after 48 hrs by sulforhodamine B assay relative to control; details: HL-60, 48 h, read-out: Activity
Method in brief: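 Suspension line grown in RPMI 1640 with 5% FBS and 2 mM L-glutamine, plated at 5000–40 000 cells/well and preincubated 24 h at 37 °C, 5% CO2. Time-zero plates fixed at dosing. Single 10 μM dose in DMSO for 48 h. Settled cells fixed with TCA (final 16%), then stained with 0.4% SRB, solubilised in 10 mM Tris and read at 515 nm. Growth percentage calculated against time-zero and untreated control.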

MDA-MB-231 = test: Cytotoxicity against human MDA-MB-231 cells assessed as cell growth at 10 uM after 48 hrs by sulforhodamine B assay relative to control; details: MDA-MB-231, 48 h, read-out: Activity; method in brief: as §1
SK-MEL-5 = test: Cytotoxicity against human SK-MEL-5 cells assessed as cell growth at 10 uM after 48 hrs by sulforhodamine B assay relative to control; details: SK-MEL-5, 48 h, read-out: Activity; method in brief: as §1
NCI-H226 = test: Cytotoxicity against human NCI-H226 cells assessed as cell growth at 10 uM after 48 hrs by sulforhodamine B assay relative to control; details: NCI-H226, 48 h, read-out: Activity; method in brief: as §1
MCF7 = test: Cytotoxicity against human MCF7 cells assessed as cell growth at 10 uM after 48 hrs by sulforhodamine B assay relative to control; details: MCF7, 48 h, read-out: Activity; method in brief: as §1
SK-MEL-28 = test: Cytotoxicity against human SK-MEL-28 cells assessed as cell growth at 10 uM after 48 hrs by sulforhodamine B assay relative to control; details: SK-MEL-28, 48 h, read-out: Activity; method in brief: as §1
786-0 = test: Cytotoxicity against human 786-0 cells assessed as cell growth at 10 uM after 48 hrs by sulforhodamine B assay relative to control; details: 786-0, 48 h, read-out: Activity; method in brief: as §1
MOLT-4 = test: Cytotoxicity against human MOLT4 cells assessed as cell growth at 10 uM after 48 hrs by sulforhodamine B assay relative to control; details: MOLT-4, 48 h, read-out: Activity
Method in brief: (§2)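 Suspension lines were cultured in RPMI 1640 with 5% FBS and 2 mM L-glutamine, plated at 5000–40 000 cells/well and preincubated 24 h (37 °C, 5% CO2). Compound in DMSO was given at a single 10 μM dose for 48 h. Settled cells were fixed with 80% TCA (final 16%), then stained with SRB and read at 515 nm. Growth percentage was taken relative to time-zero and untreated control absorbances.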

COLO 205 = test: Cytotoxicity against human COLO205 cells assessed as cell growth at 10 uM after 48 hrs by sulforhodamine B assay relative to control; details: COLO 205, 48 h, read-out: Activity; method in brief: as §1
SNB-75 = test: Cytotoxicity against human SNB75 cells assessed as cell growth at 10 uM after 48 hrs by sulforhodamine B assay relative to control; details: SNB-75, 48 h, read-out: Activity; method in brief: as §1
K562 = test: Cytotoxicity against human K562 cells assessed as cell growth at 10 uM after 48 hrs by sulforhodamine B assay relative to control; details: K562, 48 h, read-out: Activity; method in brief: as §2
MDA-MB-435 = test: Cytotoxicity against human MDA-MB-435 cells assessed as cell growth at 10 uM after 48 hrs by sulforhodamine B assay relative to control; details: MDA-MB-435, 48 h, read-out: Activity; method in brief: as §1
SW-620 = test: Cytotoxicity against human SW620 cells assessed as cell growth at 10 uM after 48 hrs by sulforhodamine B assay relative to control; details: SW-620, 48 h, read-out: Activity; method in brief: as §1
DU-145 = test: Cytotoxicity against human DU145 cells assessed as cell growth at 10 uM after 48 hrs by sulforhodamine B assay relative to control; details: DU-145, 48 h, read-out: Activity; method in brief: as §1
MDA-MB-468 = test: Cytotoxicity against human MDA-MB-468 cells assessed as cell growth at 10 uM after 48 hrs by sulforhodamine B assay relative to control; details: MDA-MB-468, 48 h, read-out: Activity; method in brief: as §1
SF-295 = test: Cytotoxicity against human SF295 cells assessed as cell growth at 10 uM after 48 hrs by sulforhodamine B assay relative to control; details: SF-295, 48 h, read-out: Activity; method in brief: as §1
A498 = test: Cytotoxicity against human A498 cells assessed as cell growth at 10 uM after 48 hrs by sulforhodamine B assay relative to control; details: A498, 48 h, read-out: Activity; method in brief: as §1
SK-MEL-2 = test: Cytotoxicity against human SK-MEL-2 cells assessed as cell growth at 10 uM after 48 hrs by sulforhodamine B assay relative to control; details: SK-MEL-2, 48 h, read-out: Activity; method in brief: as §1
PC-3 = test: Cytotoxicity against human PC3 cells assessed as cell growth at 10 uM after 48 hrs by sulforhodamine B assay relative to control; details: PC-3, 48 h, read-out: Activity; method in brief: as §1
SR = test: Cytotoxicity against human SR cells assessed as cell growth at 10 uM after 48 hrs by sulforhodamine B assay relative to control; details: read-out: Activity; method in brief: as §2
[1] = Cytotoxicity against human OVCAR4 cells assessed as cell growth at 10 uM after 48 hrs by sulforhodamine B assay relative to control; details: OVCAR-4, 48 h, read-out: Activity; method in brief: as §1
KM12 = test: Cytotoxicity against human KM12 cells assessed as cell growth at 10 uM after 48 hrs by sulforhodamine B assay relative to control; details: KM12, 48 h, read-out: Activity; method in brief: as §1
TK-10 = test: Cytotoxicity against human TK10 cells assessed as cell growth at 10 uM after 48 hrs by sulforhodamine B assay relative to control; details: TK-10, 48 h, read-out: Activity
Method in brief: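 NCI-60 single-dose screen. Cells were grown in RPMI 1640 with 5% FBS and 2 mM L-glutamine, seeded at 5000–40 000 cells/well according to doubling time, and pre-incubated 24 h at 37 °C, 5% CO2. Time-zero plates were TCA-fixed at dosing. Compound in DMSO was given at 10 μM for 48 h. Cells were then fixed in cold TCA, stained with 0.4% SRB, solubilised in 10 mM Tris base and read at 515 nm. Growth % was calculated from time-zero, control and treated absorbances.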

With `COc1nccc2c(-c3cccc(F)c3)nc(N)nc12` the growth at 10 µM (SK-OV-3) was 105%, the growth at 10 µM (CAKI-1) was 104% and the growth at 10 µM (HL-60(TB)) was 92.5%. For the same compound, the growth at 10 µM (MDA-MB-231) was 107%, the growth at 10 µM (SK-MEL-5) was 108% and the growth at 10 µM (NCI-H226) was 98.2%. It also gave a growth at 10 µM (MCF7) of 39.2%, a growth at 10 µM (SK-MEL-28) of 97% and a growth at 10 µM (786-0) of 100%. For the same compound, the growth at 10 µM (MOLT-4) was 77.8%, the growth at 10 µM (COLO 205) was 109% and the growth at 10 µM (SNB-75) was 91.1%. For the same compound, the growth at 10 µM (K562) was 95.2%, the growth at 10 µM (MDA-MB-435) was 118% and the growth at 10 µM (SW-620) was 112%. The growth at 10 µM (DU-145) was 110%, the growth at 10 µM (MDA-MB-468) was 28.6% and the growth at 10 µM (SF-295) was 97.5%. For the same compound, the growth at 10 µM (A498) was 88.5%, the growth at 10 µM (SK-MEL-2) was 89.5% and the growth at 10 µM (PC-3) was 93%. For the same compound, the growth at 10 µM (SR) was 111%, the growth at 10 µM [1] was 97.6% and the growth at 10 µM (KM12) was 104%. The growth at 10 µM (TK-10) was 101%.
